From ChEMBL document CHEMBL1146966, “Beta'-hydroxy-alpha,beta-unsaturated ketones: a new pharmacophore for the design of anticancer drugs” (2006)

Key:
Assay type in all cases: functional
A2780 = assay: Antiproliferative activity against A2780 cell line after 48 hrs by SRB assay; details: Homo sapiens, A2780, 48 h
Procedure, shortened: (§1)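 Human solid tumor cells exposed 48 h to compound in duplicate at five tenfold dilutions, top final concentration 100 µM (DMSO stock at 400× that; controls got matching DMSO). Cells precipitated with ice-cold 50% TCA, fixed 60 min at 4 °C, stained by SRB, OD read at 490 nm. Percentage growth from OD at start versus end of exposure, corrected for medium-only background. GI50 = concentration giving PG +50 (NCI protocol); means of two to four experiments.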

SW1573 = assay: Antiproliferative activity against SW1573 cell line after 48 hrs by SRB assay; details: Homo sapiens, SW1573, 48 h; procedure, shortened: as §1
WiDr = assay: Antiproliferative activity against WiDr cell line after 48 hrs by SRB assay; details: Homo sapiens; procedure, shortened: as §1

Row | SMILES | GI50 (A2780) [µM] | GI50 (SW1573) [µM] | GI50 (WiDr) [µM]
1 | CC(=O)/C=C/C1CCCCC1 | 21 | 30 | 23
2 | CC(C)C/C=C/C(=O)c1ccccc1 | 20 | 31 | 22
3 | CC(C)CC(O)CC(=O)/C=C\c1ccccc1 (stereo not drawn) | 2.6 | 13 | 16
4 | CC(C)C/C=C(/C(=O)c1ccccc1)c1ccccc1 | 21 | 33 | 21
5 | Cc1ccc(/C=C\C(=O)CC(O)CC(C)C)cc1 (stereo not drawn) | 3.9 | 12 | 15
6 | O=C(/C=C/c1ccccc1)CC(O)c1ccccc1 (stereo not drawn) | 3.3 | 4.3 | 14
7 | CCCCCC/C=C/C(C)=O | 91 | 79 | 56
8 | CC(C)CC(O)C(C)C(=O)/C=C\c1ccc(Br)cc1 (stereo not drawn) | 5.5 | 11 | 12
9 | CC(C)(C)/C=C/C(=O)CC(O)C(C)(C)C (stereo not drawn) | 9.9 | 26 | 59
10 | CC(C)C/C=C(\CO)C(=O)c1ccccc1 | 18 | 24 | 19
11 | O=C(/C=C/C1CCCCC1)CC(O)C1CCCCC1 (stereo not drawn) | 1.8 | 3.1 | 2.9
12 | O=C(/C=C/CCCCCCCCCCBr)CC(O)CCCCCCCCCCBr (stereo not drawn) | 16 | 30 | 32
13 | CC(C)C/C=C/C(=O)CC(O)CC(C)C (stereo not drawn) | 17 | 27 | 21
14 | CCCCCC/C=C/C(=O)CC(O)CCCCCC (stereo not drawn) | 26 | 25 | 31
15 | C/C(=C\CC(C)C)C(=O)c1ccccc1 | > 100 | > 100 | > 100
16 | C/C(=C\C1CCCCC1)C(=O)c1ccccc1 | 28 | 36 | 41
